Source: ChEMBL document CHEMBL3813671, “Unexpected Discovery of Dichloroacetate Derived Adenosine Triphosphate Competitors Targeting Pyruvate Dehydrogenase Kinase To Inhibit Cancer Proliferation” (J Med Chem, 2016)
pIC50, pKd: −log10 of the molar value. Calls of active or inactive are those of the source. No cut-off for these calls is given here.

Key:
[1] = biological target: T1, [Pyruvate dehydrogenase (acetyl-transferring)] kinase isozyme 1, mitochondrial (Homo sapiens, UniProt Q15118); test: Inhibition of PDK1 in human MCF7 cells assessed as increase in ratio of oxygen consumption rate to extracellular acidification rate at 20 uM after 12 hrs; format: cell-based
T1 sequence (Q15118 whole entry): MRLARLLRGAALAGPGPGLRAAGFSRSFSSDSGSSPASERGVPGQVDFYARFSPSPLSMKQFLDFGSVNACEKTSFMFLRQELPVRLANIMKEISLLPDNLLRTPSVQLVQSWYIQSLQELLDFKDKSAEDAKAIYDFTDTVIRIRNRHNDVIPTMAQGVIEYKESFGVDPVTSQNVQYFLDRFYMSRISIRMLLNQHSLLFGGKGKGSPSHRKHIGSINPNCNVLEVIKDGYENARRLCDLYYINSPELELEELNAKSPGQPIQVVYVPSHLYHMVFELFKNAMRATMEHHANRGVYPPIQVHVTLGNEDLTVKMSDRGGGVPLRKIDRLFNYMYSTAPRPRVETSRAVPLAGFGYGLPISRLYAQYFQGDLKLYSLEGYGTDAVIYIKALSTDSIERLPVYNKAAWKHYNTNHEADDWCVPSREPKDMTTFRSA
Procedure, shortened: (§1)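 MCF-7 cells at 2.7×10⁴ cells/well in XF24 plates, attached, then grown 24 h at 37 °C in 5% CO2. Treated 12 h at 5, 10 or 20 µM, rinsed into glycolysis stress-test medium and held 1 h at 37 °C without CO2. OCR, ECAR and PPR then measured on a Seahorse XFe24 analyser. Significance P < 0.05 versus untreated control.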

[2] = biological target: T1, [Pyruvate dehydrogenase (acetyl-transferring)] kinase isozyme 1, mitochondrial; test: Inhibition of PDK1 in human MCF7 cells assessed as increase in oxygen consumption rate at 5 to 20 uM after 12 hrs; format: cell-based; procedure, shortened: as §1
[3] = biological target: T1, [Pyruvate dehydrogenase (acetyl-transferring)] kinase isozyme 1, mitochondrial; test: Inhibition of PDK1 in human MCF7 cells assessed as increase in oxygen consumption rate at 40 uM after 12 hrs; format: cell-based
[4] = biological target: T1, [Pyruvate dehydrogenase (acetyl-transferring)] kinase isozyme 1, mitochondrial; test: Inhibition of PDK1 in human MCF7 cells assessed as decrease in extracellular acidification rate after 12 hrs; format: cell-based; procedure, shortened: as §1
[5] = biological target: T1, [Pyruvate dehydrogenase (acetyl-transferring)] kinase isozyme 1, mitochondrial; test: Inhibition of PDK1 in human MCF7 cells assessed as decrease in proton production rate after 12 hrs; format: cell-based; procedure, shortened: as §1
[6] = biological target: T1, [Pyruvate dehydrogenase (acetyl-transferring)] kinase isozyme 1, mitochondrial; test: Inhibition of PDK1 in human MCF7 cells assessed as decrease in lactate production at 5 to 20 uM after 12 hrs; format: cell-based
MCF7 [7] = test: Reversal of hyperpolarized mitochondrial membrane potential in human MCF7 cells assessed as cells with vital and intact mitochondrial membranes at 20 uM after 12 hrs by JC1 staining-based flow cytometric analysis; format: functional
Procedure, shortened: (§2)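 MCF-7 cells treated 12 h (5, 10 or 20 µM), then stained with JC-1. Depolarization read as the ratio of green J-monomer to red J-aggregate fluorescence.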

MCF7 [8] = test: Reversal of hyperpolarized mitochondrial membrane potential in human MCF7 cells assessed as J-monomer/J-aggregate ratio at 20 uM after 12 hrs by JC1 staining-based flow cytometric analysis; format: functional; procedure, shortened: as §2
MCF7 [9] = test: Reversal of hyperpolarized mitochondrial membrane potential in human MCF7 cells after 12 hrs by JC1 staining-based flow cytometric analysis; format: functional, cell-based
MCF7 [10] = test: Induction of mitochondrial membrane potential depolarization in human MCF7 cells at 40 uM after 12 hrs by TMRM staining-based assay; format: functional, cell-based
MCF7 [11] = test: Reversal of hyperpolarized mitochondrial membrane potential in human MCF7 cells assessed as cells with vital and intact mitochondrial membranes at 5 uM after 12 hrs by JC1 staining-based flow cytometric analysis; format: functional; procedure, shortened: as §2
MCF7 [12] = test: Reversal of hyperpolarized mitochondrial membrane potential in human MCF7 cells assessed as cells with vital and intact mitochondrial membranes at 10 uM after 12 hrs by JC1 staining-based flow cytometric analysis; format: functional; procedure, shortened: as §2
A549 [13] = test: Cytotoxicity against human A549 cells assessed as growth inhibition after 72 hrs by MTT assay; format: functional, cell-based; conditions: A549, 72 h
MCF7 [14] = test: Cytotoxicity against human MCF7 cells assessed as growth inhibition after 72 hrs by MTT assay; format: functional, cell-based; conditions: MCF7, 72 h
[15] = Cytotoxicity against human MCF10A cells assessed as growth inhibition at 10 uM after 72 hrs by MTT assay relative to control; format: cell-based, MCF-10A; conditions: read-out: GI
[16] = Cytotoxicity against human MCF10A cells assessed as growth inhibition at 20 uM after 72 hrs by MTT assay relative to control; format: cell-based, MCF-10A; conditions: read-out: GI
A549 [17] = test: Cytotoxicity against human A549 cells assessed as growth inhibition at 40 uM after 72 hrs by MTT assay relative to control; format: functional, cell-based
MCF7 [18] = test: Cytotoxicity against human MCF7 cells assessed as growth inhibition at 40 uM after 72 hrs by MTT assay relative to control; format: functional, cell-based
MCF7 [19] = test: Induction of apoptosis in human MCF7 assessed as early apoptotic cells at 20 uM after 10 hrs by FITC-annexin V/propidium iodide staining-based flow cytometric analysis (reference value: 2.38%); format: functional
MCF7 [20] = test: Induction of apoptosis in human MCF7 assessed as late apoptotic cells at 20 uM after 10 hrs by FITC-annexin V/propidium iodide staining-based flow cytometric analysis (reference value: 1.95%); format: functional
MCF7 [21] = test: Induction of apoptosis in human MCF7 assessed as necrotic cells at 20 uM after 10 hrs by FITC-annexin V/propidium iodide staining-based flow cytometric analysis (reference value: 1.86%); format: functional
MCF7 [22] = test: Induction of apoptosis in human MCF7 assessed as viable cells at 20 uM after 10 hrs by FITC-annexin V/propidium iodide staining-based flow cytometric analysis (reference value: 93.8%); format: functional; conditions: MCF7, 10 h, read-out: Activity
MCF7 [23] = test: Induction of apoptosis in human MCF7 assessed as early apoptotic cells at 20 uM after 5 hrs by FITC-annexin V/propidium iodide staining-based flow cytometric analysis (reference value: 2.38%); format: functional
MCF7 [24] = test: Induction of apoptosis in human MCF7 assessed as late apoptotic cells at 20 uM after 5 hrs by FITC-annexin V/propidium iodide staining-based flow cytometric analysis (reference value: 1.95%); format: functional
MCF7 [25] = test: Induction of apoptosis in human MCF7 assessed as necrotic cells at 20 uM after 5 hrs by FITC-annexin V/propidium iodide staining-based flow cytometric analysis (reference value: 1.86%); format: functional
MCF7 [26] = test: Induction of apoptosis in human MCF7 assessed as viable cells at 20 uM after 5 hrs by FITC-annexin V/propidium iodide staining-based flow cytometric analysis (reference value: 93.8%); format: functional; conditions: MCF7, 5 h, read-out: Activity
MCF7 [27] = test: Induction of apoptosis in human MCF7 assessed as early apoptotic cells at 20 uM after 15 hrs by FITC-annexin V/propidium iodide staining-based flow cytometric analysis (reference value: 2.38%); format: functional
MCF7 [28] = test: Induction of apoptosis in human MCF7 assessed as late apoptotic cells at 20 uM after 15 hrs by FITC-annexin V/propidium iodide staining-based flow cytometric analysis (reference value: 1.95%); format: functional
MCF7 [29] = test: Induction of apoptosis in human MCF7 assessed as necrotic cells at 20 uM after 15 hrs by FITC-annexin V/propidium iodide staining-based flow cytometric analysis (reference value: 1.86%); format: functional
MCF7 [30] = test: Induction of apoptosis in human MCF7 assessed as viable cells at 20 uM after 15 hrs by FITC-annexin V/propidium iodide staining-based flow cytometric analysis (reference value: 93.8%); format: functional; conditions: MCF7, 15 h, read-out: Activity
MCF7 [31] = test: Induction of apoptosis in human MCF7 assessed as viable cells at 20 uM by FITC-annexin V/propidium iodide staining-based flow cytometric analysis; format: functional, cell-based; conditions: TDE = time-dependent effect
[32] = biological target: T1, [Pyruvate dehydrogenase (acetyl-transferring)] kinase isozyme 1, mitochondrial; test: Binding affinity to recombinant N-terminal 6xHis-SUMO-tagged human PDK1 (29 to 436 residues) expressed in Escherichia coli BL-21 by isothermal titration calorimetric method
Procedure, shortened: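 Ligand titrated into PDK1 (10 or 20 µM) by ITC at 25 °C, 2.5 µL injections into a 300 µL cell. Protein is His-SUMO-tagged, co-expressed with GroEL/GroES in E. coli BL-21, purified by Ni-IMAC and gel filtration.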

A549 [33] = test: Cytotoxicity against human A549 cells assessed as growth inhibition at 20 uM after 72 hrs by IncuCyte Zoom live cells imaging method; format: functional, cell-based
MCF7 [34] = test: Cytotoxicity against human MCF7 cells assessed as growth inhibition at 20 uM after 72 hrs by IncuCyte Zoom live cells imaging method; format: functional, cell-based
[35] = biological target: T1, [Pyruvate dehydrogenase (acetyl-transferring)] kinase isozyme 1, mitochondrial; test: Inhibition of recombinant N-terminal 6xHis-SUMO-tagged human PDK1 (29 to 436 residues) expressed in Escherichia coli BL-21 assessed as phosphorylation of RYHGHSMSDP at 50 uM after 30 mins by Kinase-Glo luminescent assay
Sus scrofa [36] = species on record: Sus scrofa; test: Activation of pig heart PDC assessed as production of NADH at 50 uM in presence of ATP
Procedure, shortened: (§3)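 Pig heart PDC (80 µg/ml, carrying intrinsic PDK activity) preincubated 40 min at 37 °C in Mops pH 7.20 buffer with NaF, acetyl-CoA, NADH and DTT. Kinase step 3 min at 37 °C with 55 µM ADP and 100 µM ATP, or no ATP. Stopped with ADP/pyruvate. Residual PDC activity then read as NADH formation at 340 nm, 37 °C, in Tris pH 7.8 with TPP, NAD+, pyruvate and CoA.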

Sus scrofa [37] = species on record: Sus scrofa; test: Activation of pig heart PDC assessed as production of NADH at 50 uM in absence of ATP; procedure, shortened: as §3
[38] = biological target: T1, [Pyruvate dehydrogenase (acetyl-transferring)] kinase isozyme 1, mitochondrial; test: Inhibition of recombinant N-terminal 6xHis-SUMO-tagged human PDK1 (29 to 436 residues) expressed in Escherichia coli BL-21 assessed as activation of PDC at 50 uM
[39] = biological target: T1, [Pyruvate dehydrogenase (acetyl-transferring)] kinase isozyme 1, mitochondrial; test: Inhibition of recombinant N-terminal 6xHis-SUMO-tagged human PDK1 (29 to 436 residues) expressed in Escherichia coli BL-21 assessed as suppression of PDC phosphorylation at S293 at 50 uM after 30 mins by Western blot method

With `O=C(Nc1ccc(Cl)c(C(F)(F)F)c1)C(Cl)Cl` the inhibition [1] was “Active”, the inhibition [2] was “Dose-dependent effect” and the inhibition [3] was “inactive”. For the same compound, the inhibition [4] was “Dose-dependent effect”, the inhibition [5] was “Dose-dependent effect” and the inhibition [6] was “Active”. For the same compound, the Activity (MCF7 [7]) was 46.8%, the Ratio (MCF7 [8]) was 1.69 and the Activity (MCF7 [9]) was “Dose-dependent effect”. The Activity (MCF7 [10]) was “Active”, the Activity (MCF7 [11]) was 79.7% and the Activity (MCF7 [12]) was 65%. For the same compound, the pIC50 (A549 [13]) was 5.13, the pIC50 (MCF7 [14]) was 5.51 and the inhibition at 72 h, 10 µM [15] was 3.51%. For the same compound, the inhibition at 72 h, 20 µM [16] was 10.3%, the “growth inhibition (GI)” value (A549 [17]) was “Active” and the “growth inhibition (GI)” value (MCF7 [18]) was “Active”. For the same compound, the Activity (MCF7 [19]) was 2.88%, the Activity (MCF7 [20]) was 11.8% and the Activity (MCF7 [21]) was 3.47%. For the same compound, the viability at 20 µM (MCF7 [22]) was 81.9%, the Activity (MCF7 [23]) was 1.98% and the Activity (MCF7 [24]) was 10.2%. The Activity (MCF7 [25]) was 5.41%, the viability at 20 µM (MCF7 [26]) was 82.4% and the Activity (MCF7 [27]) was 2.65%. For the same compound, the Activity (MCF7 [28]) was 14.2%, the Activity (MCF7 [29]) was 4.96% and the viability at 20 µM (MCF7 [30]) was 78.2%. The Activity (MCF7 [31]) was “tde”, the pKd [32] was 4.39 and the “growth inhibition (GI)” value (A549 [33]) was “Active”. The “growth inhibition (GI)” value (MCF7 [34]) was “Active”, the inhibition [35] was “Active” and the Activity (Sus scrofa [36]) was “inactive”. The Activity (Sus scrofa [37]) was “Active”, the inhibition [38] was “Active” and the inhibition [39] was “Active”.
